# Published values gathered from unrelated publications.
# Lines come from different studies, so protocols differ.
# Target: Serine/threonine-protein kinase 32B (STK32B, Homo sapiens, UniProt Q9NY57)
Structure (SMILES),assay,setting,remaining binding [%]
C[C@H](c1cccc(C#N)c1)n1cc(Cl)cc(C(N)=O)c1=N,"cell-free assay, competition with immobilised ligand",1 µM,100
N[C@H]1CCN(c2nccc(-c3cnn4ncccc34)n2)C1,binding,1 µM,100
O=C(NCCCC1CCCCC1)c1ccc(CNC(=O)c2cnn(-c3ccccc3)c2C(F)(F)F)cc1,"cell-free assay, competition with immobilised ligand",0.1 µM,100
FC(F)(F)Oc1cccc(-c2cnc3ccc(-c4ccncc4)nn23)c1,"binding, competition with immobilised ligand",5 µM,97
CC1=C(C#N)[C@@H](c2ccc3[nH]nc(C)c3c2)C(C#N)=C(c2ccc(Cl)cc2)N1,"cell-free assay, competition with immobilised ligand",1 µM,100
c1cncc(-c2cccc(Nc3nccc(NC4CCCCC4)n3)c2)c1,"binding, competition with immobilised ligand",10 µM,100
CCC(=O)N[C@H]1CC[C@@H](C(=O)N(C)c2ccc(-c3nc4ccccc4o3)cc2)C1,"cell-free assay, competition with immobilised ligand",1 µM,98
c1cnn2ncc(-c3ccnc(N4CCC45COC5)n3)c2c1,binding,1 µM,93
CNC(=O)c1ccc(Nc2ncc(C(F)(F)F)c(NCc3nccnc3N(C)S(C)(=O)=O)n2)cc1,"cell-free assay, competition with immobilised ligand",0.1 µM,97
O=C(Nc1c[nH]nc1C(=O)NC1CCNCC1)c1cc(F)cc(F)c1,"binding, competition with immobilised ligand",1 µM,57
CN(CCCC(F)(F)F)c1nccc(-c2cnn3ncccc23)n1,binding,1 µM,87
O=C(c1ccc(Nc2ncc(Cl)c(-c3ccc(Cl)s3)n2)cc1)N1CCC(N2CCCC2)CC1,"binding, competition with immobilised ligand",1 µM,100
C[C@@H](c1ccc(-n2cnc3c(N)ncnc32)cc1)N1CCc2nn(C)c(Cc3ccccc3)c2C1=O,"binding, competition with immobilised ligand",0.1 µM,99
CC1CCCN1c1nccc(-c2cnn3ncccc23)n1 (stereo not drawn),binding,1 µM,100
Cc1cnc(Nc2ccc(C(=O)N3CCC(N4CCCC4)CC3)cc2)nc1-c1cc2ccccc2s1,"binding, competition with immobilised ligand",1 µM,100
COc1cnc(Nc2cccc(S(N)(=O)=O)c2)nc1N1CCN(c2ccccc2)CC1,"binding, competition with immobilised ligand",1 µM,100
O=C(NCCCN1CCOCC1)c1ccc(Nc2ncc(Cl)c(-c3ccc(Cl)s3)n2)cc1,"binding, competition with immobilised ligand",1 µM,100
CN(C)c1ncc(F)c(-c2cnn3ncccc23)n1,binding,1 µM,100
CNC(=O)[C@@H]1CC[C@@H](n2c(-c3ccc4cnccc4c3)nc3ccc(C(=O)NCc4cccc(C(N)=O)c4)cc32)C1,"binding, competition with immobilised ligand",1 µM,100
CO[C@@H](C)c1c(Nc2ccc([C@H](N(C)C(=O)C3CCS(=O)(=O)CC3)C(F)(F)F)cc2)cnc2cc(Cl)nn12,"cell-free assay, competition with immobilised ligand",1 µM,89
C[C@H]1CCN(c2nccc(-c3cnn4ncccc34)n2)C1,binding,1 µM,100
